In ChEMBL document CHEMBL4024721, “C-2 (E)-4-(Styryl)aniline substituted diphenylpyrimidine derivatives (Sty-DPPYs) as specific kinase inhibitors targeting clinical resistance related EGFRT790M mutant” (Bioorg Med Chem, 2017):

Legend:
NCI-H1975 [1] = assay: Antiproliferative activity against human NCI-H1975 cells harboring EGFR T790M/L858R double mutant assessed as decrease in cell viability after 72 hrs by MTT assay; type: functional, cell-based; settings: NCI-H1975, 72 h
A-431 = assay: Antiproliferative activity against human A431 cells harboring wild type EGFR assessed as decrease in cell viability after 72 hrs by MTT assay; type: ADME, cell-based; settings: A-431, 72 h
[2] = Antiproliferative activity against NHBE cells assessed as decrease in cell viability after 72 hrs by MTT assay; type: ADME, cell-based; settings: Homo sapiens
[3] = system: Epidermal growth factor receptor (Homo sapiens), P00533 [L858R,T790M]; assay: Potency index, ratio of gefitinib IC50 to test compound IC50 for recombinant human EGFR T790M/L858R double mutant (695 to end residues)
[4] = target: Epidermal growth factor receptor (Homo sapiens, UniProt P00533); type: ADME
HCC827 = assay: Antiproliferative activity against human HCC827 cells harboring EGFR del E746 to A750 mutant assessed as decrease in cell viability after 72 hrs by MTT assay; type: functional, cell-based; settings: HCC827, 72 h
[5] = target: Epidermal growth factor receptor (Homo sapiens, UniProt P00533, L858R/T790M)
A549 = assay: Antiproliferative activity against human A549 cells harboring EGFR K-ras mutant assessed as decrease in cell viability after 72 hrs by MTT assay; type: functional, cell-based; settings: A549, 72 h
NCI-H1975 [6] = assay: Induction of apoptosis in human NCI-H1975 cells harboring EGFR T790M/L858R double mutant assessed as necrotic cells at 4 uM after 72 hrs by annexin V/FITC staining-based flow cytometric method relative to control; type: functional
Procedure, shortened: (§1)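 H1975 cells (ATCC), grown as monolayers at 37 °C in humidified 5% CO2, were incubated with compound at the indicated concentrations for 72 h. They were then stained with annexin V/FITC and analysed by flow cytometry. The data shown come from one representative experiment.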

NCI-H1975 [7] = assay: Induction of apoptosis in human NCI-H1975 cells harboring EGFR T790M/L858R double mutant assessed as viable cells at 4 uM after 72 hrs by annexin V/FITC staining-based flow cytometric method relative to control; type: functional; settings: NCI-H1975, 72 h, read-out: Activity; procedure, shortened: as §1
NCI-H1975 [8] = assay: Induction of apoptosis in human NCI-H1975 cells harboring EGFR T790M/L858R double mutant assessed as early apoptotic cells at 8 uM after 72 hrs by annexin V/FITC staining-based flow cytometric method relative to control; type: functional; procedure, shortened: as §1
NCI-H1975 [9] = assay: Induction of apoptosis in human NCI-H1975 cells harboring EGFR T790M/L858R double mutant assessed as late apoptotic cells at 8 uM after 72 hrs by annexin V/FITC staining-based flow cytometric method relative to control; type: functional; procedure, shortened: as §1
NCI-H1975 [10] = assay: Induction of apoptosis in human NCI-H1975 cells harboring EGFR T790M/L858R double mutant assessed as late apoptotic cells at 4 uM after 72 hrs by annexin V/FITC staining-based flow cytometric method relative to control; type: functional; procedure, shortened: as §1
NCI-H1975 [11] = assay: Induction of apoptosis in human NCI-H1975 cells harboring EGFR T790M/L858R double mutant after 72 hrs by annexin V/FITC staining-based flow cytometric method; type: functional, cell-based; procedure, shortened: as §1
NCI-H1975 [12] = assay: Induction of apoptosis in human NCI-H1975 cells harboring EGFR T790M/L858R double mutant assessed as viable cells at 8 uM after 72 hrs by annexin V/FITC staining-based flow cytometric method relative to control; type: functional; settings: NCI-H1975, 72 h, read-out: Activity; procedure, shortened: as §1
NCI-H1975 [13] = assay: Induction of apoptosis in human NCI-H1975 cells harboring EGFR T790M/L858R double mutant assessed as viable cells at 1 uM after 72 hrs by annexin V/FITC staining-based flow cytometric method relative to control; type: functional; settings: NCI-H1975, 72 h, read-out: Activity; procedure, shortened: as §1
NCI-H1975 [14] = assay: Induction of apoptosis in human NCI-H1975 cells harboring EGFR T790M/L858R double mutant assessed as early apoptotic cells at 1 uM after 72 hrs by annexin V/FITC staining-based flow cytometric method relative to control; type: functional; procedure, shortened: as §1
NCI-H1975 [15] = assay: Induction of apoptosis in human NCI-H1975 cells harboring EGFR T790M/L858R double mutant assessed as early apoptotic cells at 4 uM after 72 hrs by annexin V/FITC staining-based flow cytometric method relative to control; type: functional; procedure, shortened: as §1
NCI-H1975 [16] = assay: Induction of apoptosis in human NCI-H1975 cells harboring EGFR T790M/L858R double mutant assessed as necrotic cells at 1 uM after 72 hrs by annexin V/FITC staining-based flow cytometric method relative to control; type: functional; procedure, shortened: as §1
NCI-H1975 [17] = assay: Induction of apoptosis in human NCI-H1975 cells harboring EGFR T790M/L858R double mutant assessed as necrotic cells at 8 uM after 72 hrs by annexin V/FITC staining-based flow cytometric method relative to control; type: functional; procedure, shortened: as §1
NCI-H1975 [18] = assay: Induction of apoptosis in human NCI-H1975 cells harboring EGFR T790M/L858R double mutant assessed as late apoptotic cells at 1 uM after 72 hrs by annexin V/FITC staining-based flow cytometric method relative to control; type: functional; procedure, shortened: as §1

IC50 (NCI-H1975 [1])	IC50 (A-431)	Ratio IC50 [3]	IC50 [4]	IC50 (HCC827)	IC50 [5]	IC50 (A549)	SMILES	IC50 [2]	other results
6.98 µM	1.29 µM	45 to 177	0.388 µM	10.8 µM	0.0142 µM	7.01 µM	C=CC(=O)Nc1cccc(Nc2nc(Nc3ccc(/C=C/c4cc(Cl)cc(Cl)c4)cc3)ncc2F)c1	5.42 µM	–
2.32 µM	5.56 µM	45 to 177	0.607 µM	4 µM	0.0265 µM	5.59 µM	C=CC(=O)Nc1cccc(Nc2nc(Nc3ccc(/C=C/c4cc(C)cc(C)c4)cc3)ncc2Cl)c1	17 µM	–
3.76 µM	1.78 µM	45 to 177	0.216 µM	3.32 µM	0.0157 µM	6.84 µM	C=CC(=O)Nc1cccc(Nc2nc(Nc3ccc(/C=C/c4cc(OC)cc(OC)c4)cc3)ncc2Cl)c1	9.18 µM	–
13.7 µM	4.71 µM	45 to 177	0.087 µM	11.7 µM	0.0224 µM	10.8 µM	C=CC(=O)Nc1cccc(Oc2nc(Nc3ccc(/C=C/c4cc(C)cc(C)c4)cc3)ncc2Cl)c1	6.07 µM	–
2.91 µM	10.6 µM	45 to 177	0.539 µM	2.07 µM	0.011 µM	12.8 µM	C=CC(=O)Nc1cccc(Nc2nc(Nc3ccc(/C=C/c4cc(C)cc(C)c4)cc3)ncc2F)c1	22.5 µM	Activity (NCI-H1975 [6]): 1.4%; viability at 4 µM (NCI-H1975 [7]): 45.7%; Activity (NCI-H1975 [8]): 3.7%; Activity (NCI-H1975 [9]): 76.1%; Activity (NCI-H1975 [10]): 25.8%; Activity (NCI-H1975 [11]): Dose-dependent effect; viability at 8 µM (NCI-H1975 [12]): 7%; viability at 1 µM (NCI-H1975 [13]): 55.9%; Activity (NCI-H1975 [14]): 17.7%; Activity (NCI-H1975 [15]): 27.1%; Activity (NCI-H1975 [16]): 3.7%; Activity (NCI-H1975 [17]): 13.2%; Activity (NCI-H1975 [18]): 22.7%
4.39 µM	3.16 µM	45 to 177	0.996 µM	9.71 µM	0.0068 µM	4.94 µM	C=CC(=O)Nc1cccc(Nc2nc(Nc3ccc(/C=C/c4ccc(C)cc4C)cc3)ncc2Cl)c1	15.8 µM	–
7.16 µM	3.11 µM	45 to 177	0.387 µM	> 20 µM	0.0081 µM	1.32 µM	C=CC(=O)Nc1cccc(Nc2nc(Nc3ccc(/C=C/c4ccc(C)cc4C)cc3)ncc2F)c1	10.4 µM	–
0.137 µM	1.79 µM	–	–	0.031 µM	–	3.24 µM	C=CC(=O)Nc1cccc(Nc2nc(Nc3ccc(N4CCN(C(C)=O)CC4)cc3OC)ncc2C(F)(F)F)c1 [ROCILETINIB]	23.8 µM	–
6.98 µM	6.56 µM	45 to 177	1.04 µM	9.16 µM	0.0113 µM	15.8 µM	C=CC(=O)Nc1cccc(Nc2nc(Nc3ccc(/C=C/c4cc(Cl)cc(Cl)c4)cc3)ncc2Cl)c1	35.2 µM	–
